Our source for the ED50, inhibition in vivo and Activity values is ChEMBL document CHEMBL1147338, “Production of an anti-allergic triterpene bryonolic acid, by plant cell cultures” (J Nat Prod, 1993).

Series [1] concerns Mus musculus. The series can be described thus: Antiallergic activity in ip dosed ddY mouse assessed as inhibition of passive cutaneous anaphylaxis administered 15 mins before egg albumin challenge. The series is classed as functional. As to conditions: read-out: ID50 (the source's name). The procedure, abridged:
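Passive cutaneous anaphylaxis: anti-egg-albumin antiserum injected into both ears 48 h before iv egg albumin plus Evans Blue. Intraperitoneal dosing 15 min before antigen; dye leakage per ear measured spectrophotometrically after 30 min. ID50 (mg/kg) given as dose giving 50% inhibition.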

In series [2] the test system is Mus musculus. The series can be described thus: Antiallergic activity in ddY mouse assessed as inhibition picryl chloride-induced contact dermatitis at 30 mg/kg, po administered 3 hrs after picryl chloride challenge measured after 24 hrs.
Series [3] has as its system Mus musculus. The series can be described thus: Antiallergic activity in ddY mouse assessed as inhibition sheep erythrocytes-induced arthus reaction at 30 mg/kg, po administered 30 mins before induction of arthus reaction. The series is classed as functional. In outline: (§1)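 Male ddY mice (4-week-old, 16–18 g) sensitized by iv sheep erythrocytes 19 and 5 days before Arthus reaction, induced by sc sheep erythrocytes into right paw. Oral dosing 30 min before induction; edema scored as right minus left paw thickness, expressed as % inhibition of control.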

The target in series [4] is T1, Aldo-keto reductase family 1 member D1 (Rattus norvegicus) (UniProt P31210).
T1 sequence (whole entry): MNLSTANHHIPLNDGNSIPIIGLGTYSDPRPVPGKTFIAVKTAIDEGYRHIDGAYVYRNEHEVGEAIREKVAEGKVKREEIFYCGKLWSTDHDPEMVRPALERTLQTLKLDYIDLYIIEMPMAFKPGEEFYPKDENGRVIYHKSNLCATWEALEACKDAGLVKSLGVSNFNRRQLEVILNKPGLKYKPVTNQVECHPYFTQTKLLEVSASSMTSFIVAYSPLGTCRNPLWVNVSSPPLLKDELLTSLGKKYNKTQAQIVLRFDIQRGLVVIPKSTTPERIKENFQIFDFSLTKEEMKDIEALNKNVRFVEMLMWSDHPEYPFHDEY
The series can be described thus: Inhibition of rat liver 3-ketosteroid 5-beta-reductase.

The test system of series [5] is Mus musculus. The series can be described thus: Antiallergic activity in po dosed ddY mouse assessed as inhibition of passive cutaneous anaphylaxis administered 30 mins before egg albumin challenge. Particulars: read-out: ID50 (the source's name). Type of series: functional. The procedure, abridged:
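Passive cutaneous anaphylaxis in mice: ear sensitization with anti-egg-albumin antiserum 48 h before iv egg albumin with Evans Blue; oral dosing 30 min before antigen; ear dye leakage read spectrophotometrically 30 min after challenge.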

Series [6] deals with Mus musculus. The series can be described thus: Antiallergic activity in ddY mouse assessed as inhibition sheep erythrocytes-induced arthus reaction at 300 mg/kg, po administered 30 mins before induction of arthus reaction. Type of series: functional. The procedure, abridged:
as §1

For series [7], the system named is Mus musculus. The series can be described thus: Acute toxicity in ddY mouse at 4 g/kg, po. The series is classed as organism-based. Particulars: in vivo, 4000 mg/kg. In outline: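 Mice dosed orally at 4 g/kg; lethality recorded as the read-out for acute toxicity.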
Series [8] concerns Mus musculus. The series can be described thus: Antiallergic activity in ddY mouse assessed as inhibition sheep erythrocytes-induced arthus reaction at 600 mg/kg, po administered 30 mins before induction of arthus reaction. Type of series: functional. In outline:
as §1

The test system of series [9] is Mus musculus. The series can be described thus: Antiallergic activity in ddY mouse assessed as inhibition picryl chloride-induced contact dermatitis at 300 mg/kg, po administered 3 hrs after picryl chloride challenge measured after 24 hrs.
For series [10], the system named is Mus musculus. The series can be described thus: Antiallergic activity in ddY mouse assessed as inhibition picryl chloride-induced contact dermatitis at 75 mg/kg, po administered 3 hrs after picryl chloride challenge measured after 24 hrs.
For series [11], the system named is Mus musculus. The series can be described thus: Antiallergic activity in ddY mouse assessed as inhibition picryl chloride-induced contact dermatitis at 150 mg/kg, po administered 3 hrs after picryl chloride challenge measured after 24 hrs.

Activity calls are given as the source filed them. The calls are words filed in the database; no cut-off is given here.

As for `CC1(C)[C@@H](OC(=O)CCC(=O)[O-])CC[C@]2(C)C3=C(CC[C@@H]12)[C@@]1(C)CC[C@@]2(C)CC[C@@](C)(CO)C[C@H]2[C@]1(C)CC3.[K+]`, the ED50 in series [1] is 50.3 mg/kg.

`CC1(C)[C@@H](OC(=O)CCC(=O)[O-])CC[C@]2(C)C3=C(CC[C@@H]12)[C@@]1(C)CC[C@@]2(C)CC[C@@](C)(COC(=O)CCC(=O)[O-])C[C@H]2[C@]1(C)CC3.[K+].[K+]`: the ED50 in [1] amounted to 52.4 mg/kg.

For `CC1(C)[C@@H](OC(=O)CCC(=O)[O-])CC[C@]2(C)C3=CC[C@@]4(C)[C@@H]5C[C@](C)(C(=O)[O-])CC[C@]5(C)CC[C@]4(C)C3=CC[C@@H]12.[K+].[K+]`, the ED50 in series [1] came out at 92.4 mg/kg.

For the compound `C[C@]12C=CC(=O)C=C1CC[C@@H]1[C@@H]2[C@@H](O)C[C@@]2(C)[C@H]1CC[C@]2(O)C(=O)COC(=O)CCC(=O)O` [PREDNISOLONE HEMISUCCINATE], the inhibition in vivo at 30 mg/kg in [2] is 41%; in series [3], 37.4%.

As for `CC1(C)[C@@H](O)CC[C@]2(C)[C@H]3C(=O)C=C4[C@@H]5C[C@@](C)(C(=O)O)CC[C@]5(C)CC[C@@]4(C)[C@]3(C)CC[C@@H]12`, the outcome in [4] was Active.

`CC1(C)[C@@H](O)CC[C@]2(C)C3=C(CC[C@@H]12)[C@@]1(C)CC[C@@]2(C)CC[C@@](C)(COC(=O)CCC(=O)[O-])C[C@H]2[C@]1(C)CC3.[K+]`: the ED50 in series [1] was greater than 400 mg/kg.

With `CC1(C)[C@@H](O)CC[C@]2(C)C3=C(CC[C@@H]12)[C@@]1(C)CC[C@@]2(C)CC[C@@](C)(CO)C[C@H]2[C@]1(C)CC3`, the ED50 in [1] turned out to be 315 mg/kg.

Consider `COc1ccc(/C=C/C(=O)Nc2ccccc2C(=O)O)cc1OC` [TRANILAST], for which the ED50 in series [1] amounted to 152 mg/kg.

Consider `CC1(C)[C@@H](OC(=O)c2ccccc2C(=O)[O-])CC[C@]2(C)C3=C(CC[C@@H]12)[C@@]1(C)CC[C@@]2(C)CC[C@@](C)(C(=O)[O-])C[C@H]2[C@]1(C)CC3.[K+].[K+]`, for which the ED50 in [1] was 34.2 mg/kg; in [5] it was 172 mg/kg.

Consider `CC1(C)[C@@H](OC(=O)c2ccccc2C(=O)[O-])CC[C@]2(C)C3=C(CC[C@@H]12)[C@@]1(C)CC[C@@]2(C)CC[C@@](C)(COC(=O)c4ccccc4C(=O)[O-])C[C@H]2[C@]1(C)CC3.[K+].[K+]`, for which the ED50 in [1] is 41.4 mg/kg; in [5], 92.5 mg/kg.

`CC1(C)[C@@H](OC(=O)CCC(=O)[O-])CC[C@]2(C)C3=C(CC[C@@H]12)[C@@]1(C)CC[C@@]2(C)CC[C@@](C)(C(=O)[O-])C[C@H]2[C@]1(C)CC3.[K+].[K+]`: the inhibition in vivo at 300 mg/kg in series [6] was determined as 35.3%; in [9] it was 53%. Further, the Activity result in series [7] was “Non-toxic”. The inhibition in vivo at 600 mg/kg in [8] was found to be 62.4%. In addition, the ED50 came to 55.3 mg/kg in [1] and 63.7 mg/kg in series [5]. The inhibition in vivo at 75 mg/kg in series [10] turned out to be 34%. The inhibition in vivo at 150 mg/kg in series [11] was determined as 40.7%.

As to `CC1(C)[C@@H](O)CC[C@]2(C)C3=C(CC[C@@H]12)[C@@]1(C)CC[C@@]2(C)CC[C@@](C)(C(=O)O)C[C@H]2[C@]1(C)CC3` [BRYONOLIC ACID], the outcome in series [4] was inactive. For the same compound, the ED50 in series [1] was 376 mg/kg.

By inhibition in vivo is commonly meant the relative decrease from the control value, in per cent.
